# In ChEMBL document CHEMBL1134451, “Synthesis, cytotoxicity, and antitumor activity of copper(II) and iron(II) complexes of (4)N-azabicyclo[3.2.2]nonane thiosemicarbazones derived from acyl diazines” (J Med Chem, 2001):
# What was measured:
# HT-29 [1] = assay: Cytotoxic activity against colon adenocarcinoma (HT-29) cell line; format: functional, cell-based, Homo sapiens
# Procedure, shortened: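 HT-29 colon adenocarcinoma cells in McCoy's 5A with 10% FCS, glutamine and penicillin/streptomycin, about 10 000 cells/well. After a 4 h preincubation, cells were exposed to compound (DMSO up to 0.5% final) for 72 h at 37 °C, 5% CO2. Readout was SRB assay. IC50 from dose-response curves; mean of at least three independent experiments run in duplicate.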
# CCRF-CEM = assay: Cytotoxic activity against human acute lymphoblastic leukemia (CCRF-CEM) cell line; format: functional, cell-based
# lymphoma [2] = assay: (§1) Percentage of cells in G1 cell cycle phase of lymphoma cells after 24 hr treatment; format: functional; details: Homo sapiens
# lymphoma [3] = assay: (§2) Percentage of cells in G2-M cell cycle phase of lymphoma cells after 24 hr treatment; format: functional; details: Homo sapiens
# [4] = Ratio of IC50 values was calculated by IC50 cytidine incorporation/IC50 cell proliferation; format: functional
# Procedure, shortened: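 Ratio of the [14C]cytidine-incorporation IC50 to the cell-proliferation IC50, both measured in Burkitt's lymphoma cells.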
# lymphoma [5] = assay: (§3) Percentage of cells in S cell cycle phase of lymphoma cells after 24 hr treatment; format: functional; details: Homo sapiens
# lymphoma [6] = assay: (§4) Percentage of cells in S cell cycle phase of lymphoma cells after 48 hr treatment; format: functional; details: Homo sapiens
# lymphoma [7] = assay: (§5) Percentage of cells in G2-M cell cycle phase of lymphoma cells after 48 hr treatment; format: functional; details: Homo sapiens
# lymphoma [8] = assay: (§6) Percentage of cells in G1 cell cycle phase of lymphoma cells after 48 hr treatment; format: functional; details: Homo sapiens
# [9] = Mean IC50 value of the compound; format: functional
# Procedure, shortened: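 Geometric mean of clonogenic soft-agar IC50 values across the tumor xenografts tested: 10 raised to the mean of log IC50 over all xenografts.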
# MEXF276L = assay: Inhibition of cell proliferation of human melanoma MEXF276L tumor xenograft in colony forming assay; format: functional, cell-based
# MEXF989 = assay: Inhibition of cell proliferation of human melanoma MEXF989 tumor xenograft in colony forming assay; format: functional, cell-based
# HT-29 [10] = assay: Inhibition of cell proliferation of human colon HT-29X tumor xenograft in colony forming assay; format: functional, cell-based
# [11] = Inhibition of cell proliferation in Burkitt's lymphoma cells; format: functional, cell-based, Homo sapiens
# LXFL 529 = assay: Inhibition of cell proliferation of human lung large cell LXFL529 tumor xenograft in colony forming assay; format: functional, cell-based
# CXF1103 = assay: Inhibition of cell proliferation of human colon CXF1103 tumor xenograft in colony forming assay; format: functional, cell-based
# MX1 = assay: Inhibition of cell proliferation of human breast MXI tumor xenograft in colony forming assay; format: functional, cell-based
# CXF280 = assay: Inhibition of cell proliferation of human colon CXF280 tumor xenograft in colony forming assay; format: functional, cell-based
# PAXF546 = assay: Inhibition of cell proliferation of human pancreas PAXF546 tumor xenograft in colony forming assay; format: functional, cell-based
# [12] = Inhibition of [14C]-cytidine incorporation into DNA in Burkitt''s lymphoma cells; format: functional, cell-based, Homo sapiens
# Procedure, shortened: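 Intact exponentially growing Burkitt's lymphoma cells, (1-2)×10^6/mL, incubated with compound at 37 °C for 90 min, then 0.7 μCi [14C]cytidine added. Cells TCA-precipitated and RNase-treated in Tris-HCl pH 8 for 2 h at 37 °C, then reprecipitated with TCA. Pellet dissolved in NaOH and counted by scintillation. IC50 is the mean of two experiments run in duplicate.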
# MCF7 = assay: Inhibition of cell proliferation of human breast MCF7X tumor xenograft in colony forming assay; format: functional, cell-based
# LXFS538 = assay: Inhibition of cell proliferation of human lung small cell LXFS538 tumor xenograft in colony forming assay; format: functional, cell-based
# PAXF736 = assay: Inhibition of cell proliferation of human pancreas PAXF736 tumor xenograft in colony forming assay; format: functional, cell-based
# RXF 423 = assay: Inhibition of cell proliferation of human renal RXF423 tumor xenograft in colony forming assay; format: functional, cell-based
# OVXF1023 cell line = assay: Inhibition of cell proliferation of human ovary OVXF1023 tumor xenograft in colony forming assay; format: functional, cell-based, Female gonad
# OVXF1353 cell line = assay: Inhibition of cell proliferation of human ovary OVXF1353 tumor xenograft in colony forming assay; format: functional, cell-based, Female gonad
# CXF158 = assay: Inhibition of cell proliferation of human colon CXF158 tumor xenograft in colony forming assay; format: functional, cell-based
# [13] = as §1; format: functional, Homo sapiens
# [14] = as §2; format: functional, Homo sapiens
# [15] = as §3; format: functional, Homo sapiens
# [16] = as §4; format: functional, Homo sapiens
# [17] = as §5; format: functional, Homo sapiens
# [18] = as §6; format: functional, Homo sapiens
compound,measurement,setting,value
C/C(=N\N=C(/S)N1CC2CCC(CC2)C1)c1cnccn1,IC50,"HT-29 [1]; Homo sapiens, HT-29",11 nM
same,IC50,"CCRF-CEM; Homo sapiens, CCRF-CEM",11 nM
N-[(1E)-1-pyrimidin-4-ylethylidene]-3-azabicyclo[3.2.2]nonane-3-carbohydrazonothioic acid.chloro Cu(II)complex,IC50,HT-29 [1]; ht-29,< 10 nM
same,IC50,CCRF-CEM; ccrf-cem,< 10 nM
N-[(1E)-1-(3-methylpyrazin-2-yl)ethylidene]-3-azabicyclo[3.2.2]nonane-3-carbohydrazonothioic acid.chloro Cu(II)complex [listing 1 of 2 here],Activity,lymphoma [2],51.9%
same,Activity,lymphoma [3],17%
same,IC50 ratio,[4],30
same,Activity,lymphoma [5],22.8%
same,Activity,lymphoma [6],29.8%
same,Activity,lymphoma [7],9.81%
same,Activity,lymphoma [8],49.3%
same,Mean IC50,[9],0.37 nM
N-[(1E)-1-(6-methylpyrimidin-4-yl)ethylidene]-3-azabicyclo[3.2.2]nonane-3-carbohydrazonothioic acid.chloro Cu(II)complex [listing 1 of 2 here],Activity,lymphoma [2],64.5%
same,Activity,lymphoma [3],13.6%
same,IC50 ratio,[4],11.7
same,Activity,lymphoma [5],21.7%
same,Activity,lymphoma [6],21.5%
same,Activity,lymphoma [7],11.4%
same,Activity,lymphoma [8],59.2%
same,Mean IC50,[9],1 nM
N-[(1E)-1-pyrazin-2-ylethylidene]-3-azabicyclo[3.2.2]nonane-3-carbohydrazonothioic acid.chloro Cu(II)complex,IC50,HT-29 [1]; ht-29,< 10 nM
same,IC50,CCRF-CEM; ccrf-cem,< 10 nM
N-[(1E)-1-(3-methylpyrazin-2-yl)ethylidene]-3-azabicyclo[3.2.2]nonane-3-carbohydrazonothioic acid.chloro Cu(II)complex [listing 2 of 2 here],IC50,MEXF276L,36 nM
same,IC50,MEXF989,3 nM
same,IC50,HT-29 [10],0.85 nM
same,IC50,[11],6 nM
same,IC50,LXFL 529,< 0.1 nM
same,IC50,CXF1103,< 0.1 nM
same,IC50,MX1,5 nM
same,IC50,CCRF-CEM; ccrf-cem,6 nM
same,IC50,CXF280,< 0.1 nM
same,IC50,PAXF546,0.56 nM
same,IC50,[12],180 nM
same,IC50,MCF7,0.21 nM
same,IC50,LXFS538,0.22 nM
same,IC50,PAXF736,< 0.1 nM
N-[(1E)-1-(5-methylpyrazin-2-yl)ethylidene]-3-azabicyclo[3.2.2]nonane-3-carbohydrazonothioic acid.chloro Cu(II)complex [listing 1 of 2 here],Activity,lymphoma [2],53.1%
same,Activity,lymphoma [3],19.9%
same,IC50 ratio,[4],495
same,Activity,lymphoma [5],25.9%
same,Activity,lymphoma [6],29.4%
same,Activity,lymphoma [7],17.7%
same,Activity,lymphoma [8],52.7%
same,Mean IC50,[9],0.37 nM
N-[(1E)-1-(5-methylpyrazin-2-yl)ethylidene]-3-azabicyclo[3.2.2]nonane-3-carbohydrazonothioic acid.chloro Cu(II)complex [listing 2 of 2 here],IC50,MEXF276L,14 nM
same,IC50,MEXF989,0.7 nM
same,IC50,HT-29 [10],1 nM
same,IC50,[11],6 nM
same,IC50,LXFL 529,< 0.1 nM
same,IC50,CXF1103,< 0.1 nM
same,IC50,HT-29 [1]; ht-29,4 nM
same,IC50,RXF 423,4 nM
same,IC50,MX1,4 nM
same,IC50,CCRF-CEM; ccrf-cem,5 nM
same,IC50,CXF280,< 0.1 nM
same,IC50,PAXF546,0.2 nM
same,IC50,[12],2970 nM
same,IC50,MCF7,< 0.1 nM
same,IC50,OVXF1023 cell line,10 nM
same,IC50,OVXF1353 cell line,24 nM
same,IC50,CXF158,0.13 nM
same,IC50,PAXF736,< 10 nM
N-[(1E)-1-(6-methylpyrimidin-4-yl)ethylidene]-3-azabicyclo[3.2.2]nonane-3-carbohydrazonothioic acid.chloro Cu(II)complex [listing 2 of 2 here],IC50,MEXF989,0.84 nM
same,IC50,HT-29 [10],5 nM
same,IC50,LXFL 529,< 0.1 nM
same,IC50,CXF1103,0.11 nM
same,IC50,HT-29 [1]; ht-29,4 nM
same,IC50,RXF 423,26 nM
same,IC50,MX1,14 nM
same,IC50,CCRF-CEM; ccrf-cem,10 nM
same,IC50,CXF280,0.2 nM
same,IC50,PAXF546,3 nM
same,IC50,[12],210 nM
same,IC50,MCF7,0.2 nM
same,IC50,OVXF1023 cell line,15 nM
same,IC50,OVXF1353 cell line,19 nM
same,IC50,CXF158,2 nM
same,IC50,PAXF736,15 nM
C/C(=N\N=C(/S)N1CC2CCC(CC2)C1)c1ccncn1,IC50,"HT-29 [1]; Homo sapiens, HT-29",50 nM
same,IC50,"CCRF-CEM; Homo sapiens, CCRF-CEM",20 nM
NC(=O)NO [HYDROXYUREA],Activity,[13],48.2%
same,Activity,[14],11.9%
same,IC50 ratio,[4],0.26
same,Activity,[15],38.22%
same,Activity,[16],45.1%
same,Activity,[17],19.52%
same,IC50,[11]; Homo sapiens,140000 nM
same,IC50,[12],37200 nM
same,Activity,[18],21.27%
N-[(1E)-1-(6-methylpyridazin-3-yl)ethylidene]-3-azabicyclo[3.2.2]nonane-3-carbohydrazonothioic acid.chloro Cu(II)complex,IC50,HT-29 [1]; ht-29,870 nM
same,IC50,CCRF-CEM; ccrf-cem,130 nM
Copper(II) Complex,IC50,HT-29 [1]; ht-29,1510 nM
same,IC50,CCRF-CEM; ccrf-cem,300 nM
